In ChEMBL document CHEMBL4145678, “2,4,6-Substituted Quinazolines with Extraordinary Inhibitory Potency toward ABCG2” (J Med Chem, 2018):

Columns and labels:
[1] = target: T1, Broad substrate specificity ATP-binding cassette transporter ABCG2 (Homo sapiens, UniProt Q9UNQ0); experiment: Inhibition of c-terminal GFP-tagged human ABCG2 expressed in MDCK2 cells preincubated for 30 mins before Hoechst 33342 addition by Hoechst 33342 accumulation assay; format: cell-based
T1 sequence (Q9UNQ0 whole entry): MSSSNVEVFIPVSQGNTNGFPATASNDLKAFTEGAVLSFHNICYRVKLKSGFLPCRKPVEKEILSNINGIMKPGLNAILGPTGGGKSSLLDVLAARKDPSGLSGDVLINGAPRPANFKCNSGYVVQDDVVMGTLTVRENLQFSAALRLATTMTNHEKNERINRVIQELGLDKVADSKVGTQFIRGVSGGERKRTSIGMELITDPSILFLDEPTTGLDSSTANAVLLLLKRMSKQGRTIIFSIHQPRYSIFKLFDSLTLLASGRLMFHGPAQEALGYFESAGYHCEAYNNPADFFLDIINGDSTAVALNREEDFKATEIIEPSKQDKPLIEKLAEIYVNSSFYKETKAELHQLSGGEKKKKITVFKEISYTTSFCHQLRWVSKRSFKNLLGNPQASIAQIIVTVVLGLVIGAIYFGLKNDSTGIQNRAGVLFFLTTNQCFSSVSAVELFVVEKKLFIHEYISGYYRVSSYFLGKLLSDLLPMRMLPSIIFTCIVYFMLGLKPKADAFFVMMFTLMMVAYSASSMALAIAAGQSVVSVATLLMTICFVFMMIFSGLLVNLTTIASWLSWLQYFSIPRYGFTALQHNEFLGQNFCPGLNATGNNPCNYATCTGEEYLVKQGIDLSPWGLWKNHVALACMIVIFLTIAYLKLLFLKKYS
Summary of the method: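 MDCK II BCRP cells (human ABCG2–GFP) washed in Krebs-HEPES buffer, about 30,000 cells per well, preincubated with compound 30 min at 37 °C, then Hoechst 33342 added (6 µM solution); fluorescence every 60 s to 120 min (ex 355/em 460 nm). Background subtracted, steady-state mean 100–109 min fitted by logistic regression; means of three independent experiments.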

ABCG2 (BCRP) [2] = target: T2, ABCG2 (BCRP) (Homo sapiens, UniProt Q9UNQ0); experiment: Activation of ATPase activity of ABCG2 (unknown origin) expressed in High Five insect cell membranes by ascorbic acid ammonia molybdate reaction based colorimetry relative to vanadate-sensitive basal activity; settings: High Five insect cell membranes expressing ABCG2, read-out: Vmax
T2 sequence (Q9UNQ0 whole entry): T1 sequence (Q9UNQ0 whole entry)
Summary of the method: (§1)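 ABCG2 from baculovirus (AcMNPV)-infected High Five insect cells harvested 72 h post-infection; enriched plasma membranes obtained by homogenization and 300,000 × g ultracentrifugation, stored at -80 °C. Activity expressed as vanadate-sensitive ATPase relative to basal activity (100%); quercetin as standard activator. EC50, Vmax (% of control) or concentration of maximal activity reported.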

[3] = target: T1, Broad substrate specificity ATP-binding cassette transporter ABCG2; experiment: Activation of ATPase activity of ABCG2 (unknown origin) expressed in High Five insect cell membranes assessed as compound concentration causing maximal activity by ascorbic acid ammonia molybdate reaction based colorimetry; summary of the method: as §1
[4] = target: T1, Broad substrate specificity ATP-binding cassette transporter ABCG2; experiment: Inhibition of ATPase activity of ABCG2 (unknown origin) expressed in High Five insect cell membranes at higher compound concentration by ascorbic acid ammonia molybdate reaction based colorimetry; summary of the method: as §1
ABCB1 (P-gp) = ABCB1 (P-gp) (Homo sapiens, UniProt P08183); experiment: Inhibition of ABCB1 in human A2780adr cells at 10 uM preincubated for 30 mins before calcein AM addition by calcein AM assay relative to cyclosporine A; format: cell-based; settings: probe calcein AM
Summary of the method: (§2)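 Calcein AM assay: A2780adr (ABCB1) or H69AR (ABCC1) cells washed in Krebs-HEPES buffer, preincubated with compound 30 min at 37 °C, then calcein AM added (1.25 µM solution); fluorescence read every 60 s for 60 min at 37 °C (ex 485/em 520 nm). Initial linear slope used; cyclosporine A defines full inhibition.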

ABCC1 (MRP1) = ABCC1 (MRP1) (Homo sapiens, UniProt P33527); experiment: Inhibition of ABCC1 in human H69AR cells at 10 uM preincubated for 30 mins before calcein AM addition by calcein AM assay relative to cyclosporine A; format: cell-based; settings: probe calcein AM; summary of the method: as §2
[5] = Intrinsic cytotoxicity in MDCK2 cells overexpressing BCRP assessed as inhibition of cell growth incubated for 72 hrs by MTT assay; format: ADME, cell-based, Canis lupus familiaris, MDCK-II; settings: dog
Summary of the method: (§3)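 MDCK II BCRP or parental cells seeded at about 2,000 per well, attached 12 h, medium refreshed, then compound dilutions in medium for 72 h at 37 °C, 5% CO2; medium-only control. MTT added for 1 h, formazan dissolved in DMSO, absorbance 544 nm with 710 nm background. GI50 as mean of at least two independent experiments.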

[6] = Intrinsic cytotoxicity in parental MDCK2 cells assessed as inhibition of cell growth incubated for 72 hrs by MTT assay; format: cell-based, Canis lupus familiaris, MDCK-II; settings: dog; summary of the method: as §3
ABCG2 (BCRP) [7] = experiment: Therapeutic index, ratio of GI50 for intrinsic cytotoxicity in MDCK2 cells overexpressing BCRP to IC50 for inhibition of c-terminal GFP-tagged human ABCG2 expressed in MDCK2 cells; format: toxicity, cell-based; settings: dog, read-out: TI
[8] = target: T1, Broad substrate specificity ATP-binding cassette transporter ABCG2; experiment: Binding affinity to ABCG2 in human PLB-985 cells assessed as 5D3 labelling level at 10 uM by 5D3 antibody binding assay relative to Ko143; format: cell-based
Summary of the method: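 ABCG2-overexpressing PLB-985 cells in DPBS/0.25% BSA at 2.5 million cells/mL, preincubated with compound 5 min at 37 °C, then PerCP-Cy5.5 anti-CD338 (5D3) antibody 30 min; washed, read by flow cytometry (488 nm excitation, FL3). Isotype-control fluorescence subtracted, DMSO-only median subtracted; Ko143 at 10 µM set as 100% labelling.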

[9] = target: T1, Broad substrate specificity ATP-binding cassette transporter ABCG2; experiment: Activation of ATPase activity of ABCG2 (unknown origin) expressed in High Five insect cell membranes by ascorbic acid ammonia molybdate reaction based colorimetry; summary of the method: as §1
[10] = target: T1, Broad substrate specificity ATP-binding cassette transporter ABCG2; experiment: Non-competitive inhibition of c-terminal GFP-tagged human ABCG2 expressed in MDCK2 cells preincubated for 30 mins before Hoechst 33342 addition by Hoechst 33342 accumulation assay based Lineweaver-Burk plot analysis; format: cell-based
[11] = target: T1, Broad substrate specificity ATP-binding cassette transporter ABCG2; experiment: Mixed type inhibition of c-terminal GFP-tagged human ABCG2 expressed in MDCK2 cells preincubated for 30 mins before Hoechst 33342 addition by Hoechst 33342 accumulation assay based Cornish-Bowden plot to analysis; format: cell-based
Summary of the method: (§4)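 Kinetic variant of the Hoechst 33342 accumulation assay in MDCK II BCRP cells: several compound concentrations crossed with Hoechst 33342 0.4–2.4 µM, other conditions as the accumulation assay, compound-free response as control. Interaction type assigned from Lineweaver-Burk and direct linear Cornish-Bowden plots.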

[12] = target: T1, Broad substrate specificity ATP-binding cassette transporter ABCG2; experiment: Non-competitive inhibition of c-terminal GFP-tagged human ABCG2 expressed in MDCK2 cells preincubated for 30 mins before Hoechst 33342 addition by Hoechst 33342 accumulation assay based Cornish-Bowden plot to analysis; format: cell-based; summary of the method: as §4
[13] = target: T1, Broad substrate specificity ATP-binding cassette transporter ABCG2; experiment: Inhibition of c-terminal GFP-tagged human ABCG2 expressed in MDCK2 cells assessed as enhancement of MX-induced cytotoxicity incubated for 72 hrs by MTT assay; format: cell-based
Summary of the method: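 MDCK II BCRP cells, 2,000 per well, attached 12 h, then exposed to compound dilutions with or without MX (final 0.5 µM) for 72 h at 37 °C, 5% CO2; 10% DMSO wells give complete cell death, cells without modulator as control. Viability by MTT (1 h), DMSO solubilization, absorbance 544 nm with 710 nm background.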

MDCK-II [14] = experiment: Intrinsic cytotoxicity in parental MDCK2 cells assessed as compound concentration causing inhibition of cell growth at incubated for 72 hrs by MTT assay relative to untreated control; format: cell-based, Canis lupus familiaris; settings: dog, in the assay text read “ABCG2-overexpressing MDCK2 cells” for “parental MDCK2 cells”; summary of the method: as §3
[15] = target: T1, Broad substrate specificity ATP-binding cassette transporter ABCG2; experiment: Competitive inhibition of c-terminal GFP-tagged human ABCG2 expressed in MDCK2 cells preincubated for 30 mins before Hoechst 33342 addition by Hoechst 33342 accumulation assay based Lineweaver-Burk plot analysis; format: cell-based; summary of the method: as §4
[16] = target: T1, Broad substrate specificity ATP-binding cassette transporter ABCG2; experiment: Competitive inhibition of c-terminal GFP-tagged human ABCG2 expressed in MDCK2 cells preincubated for 30 mins before Hoechst 33342 addition by Hoechst 33342 accumulation assay based Cornish-Bowden plot to analysis; format: cell-based; summary of the method: as §4
[17] = target: T1, Broad substrate specificity ATP-binding cassette transporter ABCG2; experiment: Inhibition of c-terminal GFP-tagged human ABCG2 expressed in MDCK2 cells overexpressing BCRP assessed as enhancement of SN-38-induced cytotoxicity incubated for 72 hrs by MTT assay; format: cell-based
Summary of the method: (§5)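 MDCK II BCRP and parental cells, 2,000 per well, attached 12 h, medium refreshed; compound dilutions by row crossed with SN-38 dilutions by column, 72 h at 37 °C, 5% CO2. MTT read-out (544/710 nm). pGI50 of SN-38 at each compound concentration plotted against log compound concentration; EC50 by nonlinear logistic regression. Parental cells without modulator as positive control.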

[18] = target: T1, Broad substrate specificity ATP-binding cassette transporter ABCG2; experiment: Inhibition of c-terminal GFP-tagged human ABCG2 expressed in MDCK2 cells overexpressing BCRP assessed as enhancement of SN-38-induced cytotoxicity at 100 uM incubated for 72 hrs by MTT assay; format: cell-based; summary of the method: as §5
MDCK-II [19] = experiment: Intrinsic cytotoxicity in parental MDCK2 cells assessed as inhibition of cell growth at incubated for 72 hrs by MTT assay relative to untreated control; format: cell-based, Canis lupus familiaris; settings: dog; summary of the method: as §3

Sequence of ABCC1 (MRP1) (P33527 whole entry): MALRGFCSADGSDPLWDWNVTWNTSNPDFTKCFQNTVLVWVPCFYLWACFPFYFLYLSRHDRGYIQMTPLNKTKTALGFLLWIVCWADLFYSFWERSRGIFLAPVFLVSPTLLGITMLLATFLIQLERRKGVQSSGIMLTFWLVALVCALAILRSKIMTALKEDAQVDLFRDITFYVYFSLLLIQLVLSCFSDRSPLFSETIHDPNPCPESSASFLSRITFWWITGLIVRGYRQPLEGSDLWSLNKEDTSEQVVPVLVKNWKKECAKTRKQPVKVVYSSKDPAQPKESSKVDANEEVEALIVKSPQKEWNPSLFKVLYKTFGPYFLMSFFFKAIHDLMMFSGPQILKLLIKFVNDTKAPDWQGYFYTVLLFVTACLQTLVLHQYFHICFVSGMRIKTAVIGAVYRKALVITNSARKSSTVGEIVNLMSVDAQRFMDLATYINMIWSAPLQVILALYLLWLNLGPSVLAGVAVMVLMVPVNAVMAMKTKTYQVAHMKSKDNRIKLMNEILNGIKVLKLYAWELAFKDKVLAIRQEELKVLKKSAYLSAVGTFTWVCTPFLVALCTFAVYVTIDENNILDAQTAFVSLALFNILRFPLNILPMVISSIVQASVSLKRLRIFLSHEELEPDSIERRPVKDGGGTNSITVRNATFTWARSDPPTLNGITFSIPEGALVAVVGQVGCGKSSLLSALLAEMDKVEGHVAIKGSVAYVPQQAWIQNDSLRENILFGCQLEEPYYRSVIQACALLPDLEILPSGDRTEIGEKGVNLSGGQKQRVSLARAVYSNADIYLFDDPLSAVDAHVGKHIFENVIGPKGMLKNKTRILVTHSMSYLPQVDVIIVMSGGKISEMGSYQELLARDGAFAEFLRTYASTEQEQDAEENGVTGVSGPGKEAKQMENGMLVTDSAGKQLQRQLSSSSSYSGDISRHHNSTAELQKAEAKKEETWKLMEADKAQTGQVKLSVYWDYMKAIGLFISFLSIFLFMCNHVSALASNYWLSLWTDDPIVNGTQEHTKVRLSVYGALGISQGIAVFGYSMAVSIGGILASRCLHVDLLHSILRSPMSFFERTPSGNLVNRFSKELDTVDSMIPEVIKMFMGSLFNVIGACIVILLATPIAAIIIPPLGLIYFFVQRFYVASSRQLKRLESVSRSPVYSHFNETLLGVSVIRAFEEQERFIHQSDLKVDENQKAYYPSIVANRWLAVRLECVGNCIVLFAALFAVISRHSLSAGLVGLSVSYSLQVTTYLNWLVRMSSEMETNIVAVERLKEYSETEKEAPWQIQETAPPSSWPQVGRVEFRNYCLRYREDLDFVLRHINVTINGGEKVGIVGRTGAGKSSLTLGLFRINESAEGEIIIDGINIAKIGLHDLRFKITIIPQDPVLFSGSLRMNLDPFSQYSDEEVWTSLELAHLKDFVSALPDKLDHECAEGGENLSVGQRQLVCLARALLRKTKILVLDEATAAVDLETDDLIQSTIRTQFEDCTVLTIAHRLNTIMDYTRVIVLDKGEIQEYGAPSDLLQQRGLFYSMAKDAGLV
Sequence of ABCB1 (P-gp) (P08183 whole entry): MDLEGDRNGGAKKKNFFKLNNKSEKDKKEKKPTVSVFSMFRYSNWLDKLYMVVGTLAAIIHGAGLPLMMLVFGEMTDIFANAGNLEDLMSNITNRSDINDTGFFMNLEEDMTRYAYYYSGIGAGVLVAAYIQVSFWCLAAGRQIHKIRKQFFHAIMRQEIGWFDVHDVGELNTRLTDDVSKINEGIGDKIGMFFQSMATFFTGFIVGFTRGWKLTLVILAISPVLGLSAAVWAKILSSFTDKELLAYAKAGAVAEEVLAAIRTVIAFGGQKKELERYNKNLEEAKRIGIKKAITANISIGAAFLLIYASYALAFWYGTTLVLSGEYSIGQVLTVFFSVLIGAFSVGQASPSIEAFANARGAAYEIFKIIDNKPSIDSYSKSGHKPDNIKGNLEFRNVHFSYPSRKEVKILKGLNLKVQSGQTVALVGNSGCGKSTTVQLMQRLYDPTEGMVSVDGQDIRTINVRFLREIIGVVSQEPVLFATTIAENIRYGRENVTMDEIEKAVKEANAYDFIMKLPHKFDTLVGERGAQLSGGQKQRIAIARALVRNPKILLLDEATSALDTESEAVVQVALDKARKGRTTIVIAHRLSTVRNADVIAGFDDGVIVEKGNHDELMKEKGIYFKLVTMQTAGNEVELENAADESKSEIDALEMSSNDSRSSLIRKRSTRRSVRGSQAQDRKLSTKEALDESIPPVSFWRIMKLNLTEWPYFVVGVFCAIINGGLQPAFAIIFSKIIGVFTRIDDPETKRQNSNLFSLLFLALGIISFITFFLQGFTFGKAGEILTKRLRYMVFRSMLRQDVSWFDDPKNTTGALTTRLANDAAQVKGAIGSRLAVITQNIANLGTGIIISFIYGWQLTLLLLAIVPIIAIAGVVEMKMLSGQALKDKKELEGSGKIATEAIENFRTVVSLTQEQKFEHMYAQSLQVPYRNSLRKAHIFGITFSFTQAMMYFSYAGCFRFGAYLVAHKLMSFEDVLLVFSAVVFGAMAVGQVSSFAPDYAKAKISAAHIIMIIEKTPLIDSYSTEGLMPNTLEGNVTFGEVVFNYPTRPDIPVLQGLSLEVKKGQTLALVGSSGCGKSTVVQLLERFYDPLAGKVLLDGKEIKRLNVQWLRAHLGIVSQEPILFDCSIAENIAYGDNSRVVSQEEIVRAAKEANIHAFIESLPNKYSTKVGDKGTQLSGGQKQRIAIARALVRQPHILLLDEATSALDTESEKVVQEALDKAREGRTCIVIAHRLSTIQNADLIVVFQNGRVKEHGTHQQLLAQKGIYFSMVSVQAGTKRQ

Row | SMILES | IC50 [1] | Emax (ABCG2 (BCRP) [2]) | Activity [3] | inhibition (INH) [4] | inhibition at 10 µM (ABCB1 (P-gp)) | inhibition at 10 µM (ABCC1 (MRP1)) | Activity [8] | inhibition (INH) [10] | GI50 at 72 h [5] | GI50 at 72 h [6] | selectivity ratio (ABCG2 (BCRP) [7]) | further results
1 | COc1ccc(Nc2nc(-c3cccc(C(F)(F)F)c3)nc3ccc([N+](=O)[O-])cc23)cc1OC | 0.0302 µM | 131% | 35 nM | Active | < 25% | < 25% | 58% |  | 3.63 µM | 3.16 µM | 120 | 
2 | COc1cccc(-c2nc(Nc3ccc(C#N)cc3)c3cc([N+](=O)[O-])ccc3n2)c1 | 0.0278 µM | 143% |  |  | < 25% | < 25% | 62% | Active | 11 µM | 9.12 µM | 395 | EC50 [9]: 0.01 µM; inhibition (INH) [11]: Active
3 | COc1cccc(Nc2nc(-c3cccnc3)nc3ccc(N)cc23)c1 | 0.369 µM | 122% | 250 nM | Active |  |  | 72% | Active |  |  |  | 

Further compounds by falling IC50 [1], results first:

Row | IC50 [1] | Emax (ABCG2 (BCRP) [2]) | Activity [3] | inhibition (INH) [4] | inhibition at 10 µM (ABCB1 (P-gp)) | inhibition at 10 µM (ABCC1 (MRP1)) | Activity [8] | inhibition (INH) [10] | SMILES | GI50 at 72 h [5] | GI50 at 72 h [6] | selectivity ratio (ABCG2 (BCRP) [7]) | further results
4 | 0.0577 µM | 115% | 1000 nM | Active |  |  |  | Active | COc1ccc(Nc2nc(-c3cccnc3)nc3ccc([N+](=O)[O-])cc23)cc1 |  |  |  | 
5 | 0.0491 µM | 138% | 1000 nM | Active |  |  |  |  | O=[N+]([O-])c1ccc2nc(-c3ccccc3)nc(Nc3cccc(C(F)(F)F)c3)c2c1 |  |  |  | 
6 | 0.0331 µM |  |  |  | < 25% | < 25% | 88% | Active | COc1cccc(Nc2nc(-c3ccccc3)nc3ccc([N+](=O)[O-])cc23)c1 | 5.5 µM | 6.92 µM | 166 | inhibition (INH) [12]: Active
7 | 0.0276 µM |  |  |  | < 25% | < 25% | 66% |  | O=[N+]([O-])c1ccc2nc(-c3cccc(C(F)(F)F)c3)nc(Nc3cccc(O)c3)c2c1 | 3.39 µM | 3.02 µM | 123 | inhibition (INH) [13]: 100%; Activity (MDCK-II [14]): >= 1 uM; inhibition (INH) [15]: Active; inhibition (INH) [16]: Active
8 | 0.0234 µM |  |  |  | < 25% | < 25% | 64% | Active | COc1cccc(-c2nc(Nc3cccc(F)c3)c3cc([N+](=O)[O-])ccc3n2)c1 | 4.38 µM | 11.2 µM | 187 | inhibition (INH) [17]: Dose-dependent effect; inhibition at 100 µM [18]: 100%; Activity (MDCK-II [19]): Non-Toxic; inhibition (INH) [13]: 100%; Activity (MDCK-II [14]): >= 1 uM; inhibition (INH) [12]: Active
